Data set [1] can be described thus: Fluorescence spectroscopy. The settings on record: for Φ (quantum yield): standard quinine sulfate; for excitation peaks (λexc): approximate values, solvent not stated. The data set is classed as physicochemical. In a few lines: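 Spectra taken in EtOH, CHCl3 and PBS on free bases (hydrochlorides also in EtOH/PBS), with 10 nm excitation/emission bandpass. Emission scanned 300–700 nm; excitation scanned 250–450 or 300–550 nm by compound. Quantum yield was relative to a quinine sulfate standard (reference value 0.546), with absorbance below 0.2 at 347 nm. Spectra were instrument-corrected and integrated, and a refractive-index correction applied.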

A short description of data set [2]: Molar extinction coefficient. The data set is classed as physicochemical. The settings on record: EtOH solutions. In a few lines:
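Absorbance spectra (200–600 nm) of test compound in EtOH at 1–100 μM, in 1 cm quartz cuvettes. ε was obtained by fitting Beer's law to absorbance at the excitation wavelength. Measurements were repeated twice.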

Data set [3] concerns the target T1, σ2 receptor (Rattus norvegicus, UniProt Q5U3Y7).
T1 sequence (Q5U3Y7 1-176): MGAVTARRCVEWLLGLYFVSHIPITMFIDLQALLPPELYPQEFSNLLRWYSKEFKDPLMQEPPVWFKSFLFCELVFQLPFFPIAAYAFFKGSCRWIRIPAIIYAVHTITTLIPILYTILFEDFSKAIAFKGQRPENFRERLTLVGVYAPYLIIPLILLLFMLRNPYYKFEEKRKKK
Description: σ2 receptor radioligand binding, [3H]DTG with. As to conditions: from Ki σ1 (guinea-pig brain) and Ki σ2 (rat liver).

Data set [4] has as its system BxPC3 cells. Description: Competition of compound 16 by σ2 agonists, flow cytometry. As to conditions: preloading 45 min at increasing concentrations, then 16 (25 nM) 45 min. It counts as cell-based, human.
Data set [5] has as its system BxPC3 cells. In words: Cell viability at increasing seeding density. The settings on record: 100 μM, seeding density 1 × 10^5 to 9 × 10^5. It counts as cell-based, human.

Values joined by “and” are separate entries in the source; they are usually repeats but may differ in a detail not shown here. Equal values may be shown once.

As to `COc1cccc2c1CCCC2CCCN1CCN(C2CCN(CCCCCCNS(=O)(=O)c3cccc4c(N(C)C)cccc34)CC2)CC1` (stereo not shown) [compound 8, 5-Dimethylaonaphthalene-1-sulfonic acid 6-[4-[4-[3-(5-methoxy-1,2,3,4-tetrahydronaphthalen-1-yl)propyl]piperazin-1-yl]piperidino]hexanamide], in data set [1] (CHCl3), the λem was 490 nm, the λexc is listed as 346 nm and the “Φ (quantum yield)” value is on record as 0.32. Moreover, in data set [1] (EtOH, free bases), the λem came to 507 nm, the λexc is reported as 335 nm and the “Φ (quantum yield)” value was 0.29. In data set [1] (PBS, free bases), this compound returned a λem of 510 nm and a λexc of 340 nm. The “excitation peaks (λexc)” value in data set [1] was ~ 335 nm and ~ 450 nm. Besides, the “ε (molar extinction coefficient)” value in data set [2] came to 2600 L/mol/cm.

`CN(C)c1cccc2c(S(=O)(=O)NCCCCCCOc3cccc4c3CCCC4CCCN3CCN(C4CCCCC4)CC3)cccc12` (stereo not shown) [compound 18, 5-Dimethylaonaphthalene-1-sulfonic acid 6-[5-[3-(4-cyclohexylpiperazin-1-yl)propyl]-5,6,7,8-tetrahydronaphthalen-1-yloxy]hexanamide]: the “σ2 versus σ1 selectivity” value in data set [3] is “did not show any σ2 versus σ1 selectivity”. In data set [1] (CHCl3), the λem stood at 490 nm, the λexc is 340 nm and the “Φ (quantum yield)” value is 0.30. Further, in data set [1] (EtOH, free bases), the λem is 507 nm, the λexc was found to be 335 nm and the “Φ (quantum yield)” value worked out at 0.20. Also, in data set [1] (PBS, free bases), the λem came to 485 nm and the λexc came out at 345 nm. For the same compound, the “ε (molar extinction coefficient)” value in data set [2] turned out to be 4000 L/mol/cm.

In the case of `Fc1cccc(F)c1[C@H]1CC[C@@H](N2CCN(C3CCCCC3)CC2)CC1` [compound 20, cis-1-cyclohexyl-4-[4-(2,6-difluorophenyl)cyclohexyl]piperazine], in data set [4], the “effect on mean fluorescence intensity of 16” value is listed as “decreased the mean fluorescence intensity of 16”. In addition, in data set [5], the “cell death versus cell density” value was “decreased cell death as the density increased”.

Consider `COc1cccc2c1CCCC2CCCN1CCN(C2CCN(CCCCCCNc3ccc([N+](=O)[O-])c4nonc34)CC2)CC1` (stereo not shown) [compound 7, 6-[4-[4-[3-(5-Methoxy-1,2,3,4-tetrahydronaphthalen-1-yl]propyl]piperazin-1-yl]piperidino]-N-(7-nitro-2,1,3-benzoxadiazol-4-yl)hexanamine], for which the λem in data set [1] (CHCl3) was determined as 515 nm; in data set [1] (EtOH, free bases), 520 nm; in data set [1] (PBS, free bases), 535 nm. Further, the λexc stood at 450 nm in data set [1] (CHCl3); 476 nm in data set [1] (EtOH, free bases); 480 nm in data set [1] (PBS, free bases). Also, the “Φ (quantum yield)” value is 0.17 in data set [1] (CHCl3) and 0.08 in data set [1] (EtOH, free bases). Further, the “ε (molar extinction coefficient)” value in data set [2] was found to be 14391 L/mol/cm.

Regarding `O=[N+]([O-])c1ccc(NCCOCCOc2cccc3c2CCCC3CCCN2CCN(C3CCCCC3)CC2)c2nonc12` (stereo not shown) [compound 17, 2-[2-[5-[3-(4-Cyclohexylpiperazin-1-yl)propyl]-5,6,7,8-tetrahydronaphthalen-1-yloxy]ethoxy]-N-(7-nitro-2,1,3-benzoxadiazol-4-yl)ethanamine], the λem in data set [1] (CHCl3) is given as 512 nm; in data set [1] (EtOH, free bases) it was 520 nm; in data set [1] (PBS, free bases), 520 nm. Moreover, the λexc in data set [1] (CHCl3) is listed as 450 nm; in data set [1] (EtOH, free bases) it was 465 nm; in data set [1] (PBS, free bases), 460 nm. The “Φ (quantum yield)” value in data set [1] (CHCl3) came out at 0.18; in data set [1] (EtOH, free bases), 0.04. Also, the “excitation peaks (λexc)” value in data set [1] is ~ 335 nm and ~ 450 nm. Besides, the “ε (molar extinction coefficient)” value in data set [2] was found to be 6544 L/mol/cm.

As to `COc1cccc2c1CCCC2CCCN1CCN(C2CCCCC2)CC1` (stereo not shown) [compound 1, 1-cyclohexyl-4-[3-(5-methoxy-1,2,3,4-tetrahydronaphthalen-1-yl)propyl]piperazine], the “effect on mean fluorescence intensity of 16” value in data set [4] is “decreased the mean fluorescence intensity of 16”. Also, the “cell death versus cell density” value in data set [5] is given as “decreased cell death as the density increased”.

The values above are taken from paper PMC3181126 (Journal of medicinal chemistry, 2011).
